Bioassay records: PubChem, Broad Institute
T cruzi intra = intracellular Trypanosoma cruzi inhibition | intracellular Trypanosoma cruzi in host cells, plate reader | activity score (inhibition), % at 5.01 µM | hit rate 4.9% among 22,000; in the data active = activity score above about 55%;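 also: parasites and compound incubated about four days before reading; 0% = median of neutral control wells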
A1 apoptosis 2 = A1 inhibition read as caspase activation; MEF A1-2A-BIM cells, caspase-Glo luminescence, 3 h; percent of clofoctol response, DMSO zero; AID 2465; caspase activation, % (test concentration not listed); 24,000 tested, under 10 active; in the data active = caspase activation above about 5.9%
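Material: mouse embryonic fibroblasts co-expressing A1 and BIM (A1-2A-BIM), primed for A1 dependence / Quantity: 2500 cells/well / Buffer or medium: RPMI-1640 growth medium with 10% FBS / Doses: 50 nL compound per well, pinned / Schedule: 3 h compound exposure at 37 °C / Signal: Caspase-Glo luminescence (DEVD substrate) / Measure: Caspase-3/7 activation, seen as rise in luminescence signal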
INS-1E ATP HTS = rescue of cytokine-induced death in INS-1E beta cells; INS-1E cytokine-induced death, ATP luminescence, 48 h; normalised: neutral wells 0, positive control 100; protection from cytokine-induced ATP loss, % at 10 µM; hit rate 0.1% among 20,000; AID 488910;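 active = mean replicate protection from cytokine-induced ATP loss at least 50% and at least 75% of replicates each reaching 50%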
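Assay system – rat INS-1E insulinoma cell line · Quantity – 8000 cells per well · Buffer or medium – RPMI without phenol red, 5% FBS · Schedule – 48 h co-treatment, 10 min post-lysis read · Technique – luminescent ATP assay (CellTiter-Glo)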
* = called active by the depositor; nt = no result shown. Many of the other results were omitted from the sample, so hits are more common in it than they were.

SMILES	T cruzi intra	A1 apoptosis 2	INS-1E ATP HTS
COc1ccc(CN(C)C[C@H]2Oc3ccc(NS(=O)(=O)c4ccc(OC)cc4)cc3CC(=O)N([C@H](C)CO)C[C@@H]2C)cc1	nt	-1.4	nt
O=C(N/N=C/c1cc(Br)cc([N+](=O)[O-])c1O)c1ccccn1	4.0	-3.1	7.7
Cc1ccc(S(=O)(=O)Nc2ccc3c(c2)C(=O)N([C@@H](C)CO)C[C@@H](C)[C@@H](CN(C)Cc2ccc(C(F)(F)F)cc2)O3)cc1	-7.2	0.1	nt
C[C@@H]1CCCCO[C@@H](CN(C)Cc2ccc(C(F)(F)F)cc2)[C@@H](C)CN([C@H](C)CO)C(=O)c2cc(NC(=O)Nc3ccc(C(F)(F)F)cc3)ccc2O1	72.3*	nt	-1.8
C[C@@H]1CN([C@H](C)CO)C(=O)c2cc(N(C)C)ccc2O[C@@H](C)CCCCO[C@@H]1CN(C)C(=O)c1ccncc1	nt	0.1	nt
O=C(N/N=C/c1ccc(O)cc1O)c1ccccc1O	67.0*	-10.8	-127.8
C[C@@H]1CCCCO[C@H](CN(C)Cc2ccc(Cl)c(Cl)c2)[C@@H](C)CN([C@@H](C)CO)C(=O)c2cc(NS(=O)(=O)c3ccc(Cl)cc3)ccc2O1	nt	1.3	nt
C[C@@H]1CCCCO[C@@H](CN(C)Cc2ccc(C(F)(F)F)cc2)[C@@H](C)CN([C@H](C)CO)C(=O)c2cc(NC(=O)NC3CCCCC3)ccc2O1	64.7*	-0.1	-22.0
CO[C@H]1O[C@H](CO)[C@@H](OC(=O)Nc2ccccc2)[C@H](OC(=O)Nc2ccc3c(c2)OCO3)[C@@H]1OC(=O)Nc1ccc2c(c1)OCO2	nt	0.2	nt
C[C@H](CO)N1C[C@H](C)[C@@H](CN(C)Cc2ccc(C(=O)Nc3ccccc3N)cc2)Oc2c(NC(=O)Nc3ccccc3)cccc2C1=O	61.3*	nt	6.5
Cc1ccc(S(=O)(=O)Nc2ccc3c(c2)C(=O)N([C@H](C)CO)C[C@@H](C)[C@@H](CN(C)Cc2ccc(Cl)c(Cl)c2)OCCCC[C@H](C)O3)cc1	nt	0.4	nt
COc1ccc(CN(C)C[C@H]2Oc3ccc(NC(=O)Cc4cn(C)c5ccccc45)cc3CC(=O)N([C@@H](C)CO)C[C@@H]2C)cc1	61.3*	-0.4	-2.3
CCOc1cccc(/C=N/NC(=O)CCCCC(=O)NO)c1OCC	-6.6	-0.5	80.8*
C[C@@H]1CN([C@@H](C)CO)C(=O)c2cccc(NC(=O)Nc3ccccc3)c2O[C@@H]1CN(C)Cc1ccc(Oc2ccccc2)cc1	-16.4	nt	-43.6
C[C@@H]1CN([C@@H](C)CO)C(=O)c2cc(NS(=O)(=O)c3ccc(F)cc3)ccc2O[C@H]1CN(C)Cc1ccc(C(F)(F)F)cc1	38.0	-1.5	-12.7
C[C@H]1CN([C@@H](C)CO)C(=O)Cc2cc(NC(=O)Nc3ccc(C(F)(F)F)cc3)ccc2O[C@@H]1CN(C)CC1CCCCC1	63.2*	0.4	-41.6
C[C@H](CO)N1C[C@H](C)[C@H](CN(C)C(=O)Nc2ccccc2)OCCCC[C@H](C)Oc2ccc(NC(=O)c3ccncc3)cc2C1=O	nt	1.9	nt
C[C@@H]1CN([C@@H](C)CO)C(=O)c2cc(NS(=O)(=O)c3ccc(F)cc3)ccc2O[C@@H]1CN(C)Cc1ccc(C(=O)Nc2ccccc2N)cc1	31.1	nt	17.2
C[C@H](CO)N1C[C@H](C)[C@@H](CN(C)Cc2ccc(C(F)(F)F)cc2)Oc2ccc(NS(=O)(=O)c3ccc(F)cc3)cc2C1=O	60.9*	nt	nt
COC(=O)[C@@]1(Cc2ccccc2N=[N+]=[N-])N=C(c2ccc(OCCCO)cc2)O[C@H]1c1ccccc1	nt	-0.8	nt
Cc1ccc(S(=O)(=O)Nc2ccc3c(c2)CC(=O)N([C@H](C)CO)C[C@@H](C)[C@@H](CN(C)S(=O)(=O)c2ccc(C)cc2)O3)cc1	78.3*	nt	-7.4
C[C@H]1CN([C@@H](C)CO)C(=O)Cc2cc(N(C)C)ccc2O[C@@H]1CN(C)Cc1ccc2c(c1)OCO2	63.8*	nt	-4.8
C[C@H](CO)N1C[C@H](C)[C@H](CN(C)Cc2ccccc2)Oc2ccc(NC(=O)Cc3ccccc3)cc2CC1=O	28.6	0.0	-4.1
Cc1cccc(CN(C)C[C@@H]2Oc3ncc(C#CCN(C)C)cc3C(=O)N([C@H](C)CO)C[C@@H]2C)c1	2.7	nt	nt
Cc1ccc(S(=O)(=O)N(C)C[C@@H]2Oc3c(NS(=O)(=O)c4ccc(Cl)cc4)cccc3C(=O)N([C@H](C)CO)C[C@H]2C)cc1	12.9	0.6	6.9
COc1ccc(CN(C)C[C@H]2Oc3ccc(NC(=O)C4CCCCC4)cc3CC(=O)N([C@H](C)CO)C[C@H]2C)cc1	-0.8	-0.6	-6.2
